How the values were obtained:
NCI-H1975 [1] = assay: Growth inhibition of human NCI-H1975 cells after 72 hrs by CellTiter-Glo assay; format: functional; settings: NCI-H1975, 72 h
Procedure, shortened: (§1)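 Antiproliferative GI50 against H1975 and H3122 cells; each GI50 value obtained from triplicate testing.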

NCI-H3122 [2] = assay: Growth inhibition of human NCI-H3122 cells after 72 hrs by CellTiter-Glo assay; format: functional; settings: NCI-H3122, 72 h; procedure, shortened: as §1
[3] = tested on: Epidermal growth factor receptor (Homo sapiens), P00533 [T790M]; assay: Inhibition of TEL-fused EGFR T790M mutant (unknown origin) expressed in mouse BAF3 cells assessed as decrease in cell proliferation after 72 hrs by CellTiter-Glo assay; format: cell-based
Epidermal growth factor receptor (Homo sapiens), P00533 [T790M], sequence (P00533 whole entry T790M, the tested form may be a part): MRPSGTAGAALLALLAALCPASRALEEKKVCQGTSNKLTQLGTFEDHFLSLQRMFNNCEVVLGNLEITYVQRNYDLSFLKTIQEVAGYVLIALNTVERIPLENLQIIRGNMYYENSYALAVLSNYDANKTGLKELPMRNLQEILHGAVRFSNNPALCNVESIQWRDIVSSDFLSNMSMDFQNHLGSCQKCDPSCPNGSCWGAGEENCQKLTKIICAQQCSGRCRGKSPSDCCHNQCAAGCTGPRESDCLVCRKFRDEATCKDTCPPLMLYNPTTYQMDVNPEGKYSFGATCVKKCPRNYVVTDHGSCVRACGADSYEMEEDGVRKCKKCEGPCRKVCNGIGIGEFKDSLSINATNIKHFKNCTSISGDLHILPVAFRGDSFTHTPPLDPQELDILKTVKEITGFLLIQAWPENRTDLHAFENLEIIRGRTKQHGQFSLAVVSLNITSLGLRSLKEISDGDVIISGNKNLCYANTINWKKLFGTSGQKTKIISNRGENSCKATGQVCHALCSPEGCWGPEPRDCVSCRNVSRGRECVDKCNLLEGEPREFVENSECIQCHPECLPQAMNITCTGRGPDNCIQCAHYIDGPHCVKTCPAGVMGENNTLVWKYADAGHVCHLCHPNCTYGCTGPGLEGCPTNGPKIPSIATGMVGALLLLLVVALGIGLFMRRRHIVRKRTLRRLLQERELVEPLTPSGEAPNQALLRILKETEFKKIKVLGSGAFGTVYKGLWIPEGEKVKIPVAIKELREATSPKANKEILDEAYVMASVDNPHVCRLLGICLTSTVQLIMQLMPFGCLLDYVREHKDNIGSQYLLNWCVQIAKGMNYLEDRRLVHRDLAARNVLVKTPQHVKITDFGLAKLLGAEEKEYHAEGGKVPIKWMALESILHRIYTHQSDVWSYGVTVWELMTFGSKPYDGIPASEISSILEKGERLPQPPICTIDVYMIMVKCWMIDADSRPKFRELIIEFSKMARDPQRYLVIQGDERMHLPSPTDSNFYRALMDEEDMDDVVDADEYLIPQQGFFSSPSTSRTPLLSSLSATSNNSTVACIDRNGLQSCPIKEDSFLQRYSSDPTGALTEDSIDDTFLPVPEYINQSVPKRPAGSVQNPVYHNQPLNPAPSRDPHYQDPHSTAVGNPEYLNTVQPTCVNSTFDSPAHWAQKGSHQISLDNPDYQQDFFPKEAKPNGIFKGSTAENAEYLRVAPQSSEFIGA

[4] = target: T1, Epidermal growth factor receptor (Homo sapiens, UniProt P00533); assay: Inhibition of TEL-fused EGFR (unknown origin) expressed in mouse BAF3 cells assessed as decrease in cell proliferation after 72 hrs by CellTiter-Glo assay; format: cell-based
T1 sequence (P00533 whole entry, the tested form may be a part): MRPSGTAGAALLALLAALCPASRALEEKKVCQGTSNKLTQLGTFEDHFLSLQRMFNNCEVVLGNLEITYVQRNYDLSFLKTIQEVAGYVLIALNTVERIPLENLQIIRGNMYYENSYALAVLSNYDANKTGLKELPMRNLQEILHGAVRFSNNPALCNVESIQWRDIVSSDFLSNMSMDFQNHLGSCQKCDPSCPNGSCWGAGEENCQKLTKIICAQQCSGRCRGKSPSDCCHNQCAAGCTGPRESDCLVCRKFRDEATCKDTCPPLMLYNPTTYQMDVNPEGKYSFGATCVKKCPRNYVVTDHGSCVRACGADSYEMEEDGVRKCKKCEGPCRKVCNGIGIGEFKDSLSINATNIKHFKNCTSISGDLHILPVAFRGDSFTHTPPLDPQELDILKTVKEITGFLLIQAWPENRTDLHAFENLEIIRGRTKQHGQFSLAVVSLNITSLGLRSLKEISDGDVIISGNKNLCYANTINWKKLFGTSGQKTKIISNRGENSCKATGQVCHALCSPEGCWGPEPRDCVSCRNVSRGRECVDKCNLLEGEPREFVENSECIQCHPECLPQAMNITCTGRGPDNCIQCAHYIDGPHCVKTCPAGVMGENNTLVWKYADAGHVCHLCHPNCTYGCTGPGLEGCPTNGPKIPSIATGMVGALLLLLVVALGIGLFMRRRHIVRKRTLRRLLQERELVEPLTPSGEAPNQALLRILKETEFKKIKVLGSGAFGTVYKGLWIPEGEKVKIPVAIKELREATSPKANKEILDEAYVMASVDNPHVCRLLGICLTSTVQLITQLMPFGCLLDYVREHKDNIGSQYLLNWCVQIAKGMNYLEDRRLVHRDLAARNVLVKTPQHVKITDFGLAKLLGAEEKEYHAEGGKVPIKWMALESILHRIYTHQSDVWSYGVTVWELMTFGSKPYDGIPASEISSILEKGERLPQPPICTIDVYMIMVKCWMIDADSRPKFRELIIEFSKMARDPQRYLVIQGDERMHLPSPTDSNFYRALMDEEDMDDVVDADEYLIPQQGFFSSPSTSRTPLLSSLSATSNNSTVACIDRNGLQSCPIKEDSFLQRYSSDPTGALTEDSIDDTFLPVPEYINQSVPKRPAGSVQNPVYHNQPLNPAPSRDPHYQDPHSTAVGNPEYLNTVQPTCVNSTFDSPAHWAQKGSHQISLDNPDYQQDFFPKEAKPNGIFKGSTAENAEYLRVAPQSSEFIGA

NCI-H1975 [5] = assay: Antiproliferative activity against human NCI-H1975 cells harboring EGFR L858R/T790M mutant after 72 hrs by CellTiter-Glo assay; format: functional; settings: NCI-H1975, 72 h; procedure, shortened: as §1
[6] = Antiproliferative activity against CHO cells after 72 hrs by CellTiter-Glo assay; format: cell-based, Cricetulus griseus; settings: chinese hamster
NCI-H1355 = assay: Antiproliferative activity against human NCI-H1355 cells harboring wild-type EGFR after 72 hrs by CellTiter-Glo assay; format: functional; settings: NCI-H1355, 72 h
[7] = Antiproliferative activity against mouse BAF3 cells after 72 hrs by CellTiter-Glo assay; format: cell-based
[8] = Antiproliferative activity against CHL cells after 72 hrs by CellTiter-Glo assay; format: cell-based, Cricetulus griseus; settings: chinese hamster
NCI-H2228 = assay: Antiproliferative activity against human NCI-H2228 cells harboring EML4-fused ALK varian3 after 72 hrs by CellTiter-Glo assay; format: functional; settings: NCI-H2228, 72 h
NCI-H3255 = assay: Antiproliferative activity against human H3255 cells harboring EGFR L858R mutant after 72 hrs by CellTiter-Glo assay; format: functional; settings: NCI-H3255, 72 h
HCC827 = assay: Antiproliferative activity against human HCC827 cells harboring EGFR del19 mutant after 72 hrs by CellTiter-Glo assay; format: functional; settings: HCC827, 72 h
[9] = tested on: Epidermal growth factor receptor (Homo sapiens), P00533 [C797S]; assay: Inhibition of TEL-fused EGFR C797S mutant (unknown origin) expressed in mouse BAF3 cells assessed as decrease in cell proliferation after 72 hrs by CellTiter-Glo assay; format: cell-based
Epidermal growth factor receptor (Homo sapiens), P00533 [C797S], sequence (P00533 whole entry C797S, the tested form may be a part): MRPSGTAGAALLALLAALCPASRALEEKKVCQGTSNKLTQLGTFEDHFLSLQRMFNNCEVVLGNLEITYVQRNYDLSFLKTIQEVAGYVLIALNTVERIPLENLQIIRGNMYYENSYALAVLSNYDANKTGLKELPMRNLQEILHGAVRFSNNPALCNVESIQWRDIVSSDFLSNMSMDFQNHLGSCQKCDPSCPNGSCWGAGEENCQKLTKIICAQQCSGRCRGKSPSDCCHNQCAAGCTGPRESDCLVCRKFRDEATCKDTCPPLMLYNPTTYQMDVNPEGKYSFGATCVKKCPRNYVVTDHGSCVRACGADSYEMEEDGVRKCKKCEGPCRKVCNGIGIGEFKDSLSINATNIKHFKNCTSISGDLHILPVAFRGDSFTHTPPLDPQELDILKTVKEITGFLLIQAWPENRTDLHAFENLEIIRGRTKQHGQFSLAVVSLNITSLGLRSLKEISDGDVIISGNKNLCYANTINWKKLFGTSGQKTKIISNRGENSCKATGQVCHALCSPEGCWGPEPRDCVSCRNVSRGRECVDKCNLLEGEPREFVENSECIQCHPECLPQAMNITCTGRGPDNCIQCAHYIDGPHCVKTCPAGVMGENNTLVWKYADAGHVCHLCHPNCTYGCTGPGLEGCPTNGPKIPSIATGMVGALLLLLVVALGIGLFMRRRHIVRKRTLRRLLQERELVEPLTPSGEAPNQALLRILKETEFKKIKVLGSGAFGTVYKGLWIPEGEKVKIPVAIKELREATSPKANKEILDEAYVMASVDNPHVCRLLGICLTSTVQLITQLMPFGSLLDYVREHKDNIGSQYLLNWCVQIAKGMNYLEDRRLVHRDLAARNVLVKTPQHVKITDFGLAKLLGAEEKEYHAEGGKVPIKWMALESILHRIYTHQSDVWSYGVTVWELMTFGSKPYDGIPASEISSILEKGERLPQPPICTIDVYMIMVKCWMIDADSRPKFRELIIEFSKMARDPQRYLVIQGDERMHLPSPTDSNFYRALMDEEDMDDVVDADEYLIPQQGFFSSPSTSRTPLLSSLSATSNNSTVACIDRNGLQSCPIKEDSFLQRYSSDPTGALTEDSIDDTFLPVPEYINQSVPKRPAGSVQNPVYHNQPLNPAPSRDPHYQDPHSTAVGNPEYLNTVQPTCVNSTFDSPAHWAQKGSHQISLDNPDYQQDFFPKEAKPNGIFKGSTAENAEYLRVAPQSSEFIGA

NCI-H3122 [10] = assay: Antiproliferative activity against human NCI-H3122 cells harboring EML4-fused ALK varian1 after 72 hrs by CellTiter-Glo assay; format: functional; settings: NCI-H3122, 72 h; procedure, shortened: as §1
[11] = tested on: Epidermal growth factor receptor (Homo sapiens), P00533 [L858R,T790M,C797S]; assay: Inhibition of full length EGFR L858R/T790M/C797S mutant (unknown origin) expressed in mouse BAF3 cells assessed as decrease in cell proliferation after 72 hrs by CellTiter-Glo assay; format: cell-based
A549 = assay: Antiproliferative activity against human A549 cells harboring wild-type EGFR after 72 hrs by CellTiter-Glo assay; format: functional; settings: A549, 72 h
NCI-H2122 = assay: Antiproliferative activity against human NCI-H2122 cells harboring wild-type EGFR after 72 hrs by CellTiter-Glo assay; format: functional; settings: NCI-H2122, 72 h
[12] = target: T1, Epidermal growth factor receptor; assay: Inhibition of full length EGFR del19 mutant (unknown origin) expressed in mouse BAF3 cells assessed as decrease in cell proliferation after 72 hrs by CellTiter-Glo assay; format: cell-based
PC-9 = assay: Antiproliferative activity against human PC9 cells harboring EGFR del19 mutant after 72 hrs by CellTiter-Glo assay; format: functional; settings: PC-9, 72 h
[13] = tested on: Epidermal growth factor receptor (Homo sapiens), P00533 [L858R]; assay: Inhibition of full length EGFR L858R mutant (unknown origin) expressed in mouse BAF3 cells assessed as decrease in cell proliferation after 72 hrs by CellTiter-Glo assay; format: cell-based
Epidermal growth factor receptor (Homo sapiens), P00533 [L858R], sequence (P00533 whole entry L858R): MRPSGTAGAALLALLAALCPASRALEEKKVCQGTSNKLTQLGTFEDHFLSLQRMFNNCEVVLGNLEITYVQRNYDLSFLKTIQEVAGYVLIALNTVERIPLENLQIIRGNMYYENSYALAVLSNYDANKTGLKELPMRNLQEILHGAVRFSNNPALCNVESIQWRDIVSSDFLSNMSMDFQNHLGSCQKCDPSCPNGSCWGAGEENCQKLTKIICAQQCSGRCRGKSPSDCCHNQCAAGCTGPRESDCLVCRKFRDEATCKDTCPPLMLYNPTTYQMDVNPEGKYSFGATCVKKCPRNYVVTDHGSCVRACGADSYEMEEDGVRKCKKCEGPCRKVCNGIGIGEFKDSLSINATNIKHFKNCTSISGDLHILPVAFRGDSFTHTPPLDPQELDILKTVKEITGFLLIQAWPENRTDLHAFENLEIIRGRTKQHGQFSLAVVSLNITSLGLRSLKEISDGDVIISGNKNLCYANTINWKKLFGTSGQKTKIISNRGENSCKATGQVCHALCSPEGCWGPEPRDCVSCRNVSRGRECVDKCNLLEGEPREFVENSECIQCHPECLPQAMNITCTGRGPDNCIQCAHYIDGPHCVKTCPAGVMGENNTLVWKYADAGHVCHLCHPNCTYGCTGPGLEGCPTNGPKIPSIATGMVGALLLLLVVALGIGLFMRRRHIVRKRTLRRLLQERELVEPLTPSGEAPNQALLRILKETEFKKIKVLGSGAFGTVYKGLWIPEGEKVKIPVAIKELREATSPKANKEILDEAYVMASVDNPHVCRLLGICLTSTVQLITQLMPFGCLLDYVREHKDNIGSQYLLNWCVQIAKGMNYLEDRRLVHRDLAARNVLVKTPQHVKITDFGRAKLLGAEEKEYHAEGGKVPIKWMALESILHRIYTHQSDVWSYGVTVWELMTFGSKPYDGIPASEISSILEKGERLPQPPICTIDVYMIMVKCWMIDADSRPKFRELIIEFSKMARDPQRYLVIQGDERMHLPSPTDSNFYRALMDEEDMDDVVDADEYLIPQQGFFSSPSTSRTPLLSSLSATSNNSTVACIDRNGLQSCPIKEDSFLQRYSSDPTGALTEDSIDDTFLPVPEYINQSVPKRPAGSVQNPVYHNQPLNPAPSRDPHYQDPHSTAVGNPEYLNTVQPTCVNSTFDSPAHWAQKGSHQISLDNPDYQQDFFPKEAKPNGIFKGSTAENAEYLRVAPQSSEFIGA

[14] = tested on: Epidermal growth factor receptor (Homo sapiens), P00533 [L858R,T790M]; assay: Inhibition of full length EGFR L858R/T790M mutant (unknown origin) expressed in mouse BAF3 cells assessed as decrease in cell proliferation after 72 hrs by CellTiter-Glo assay; format: cell-based

| GI50 (NCI-H1975 [1]) | GI50 (NCI-H3122 [2]) | Compound | further results |
| --- | --- | --- | --- |
| 25 nM | – | C=CC(=O)Nc1cc(Nc2ncc(Cl)c(Nc3ccccc3S(=O)(=O)C(C)C)n2)c(OC)cc1N1CCN(C(C)C)CC1 | – |
| 43 nM | 33 nM | C=CC(=O)Nc1cc(Nc2ncc(Cl)c(Nc3ccccc3S(=O)(=O)C(C)C)n2)c(OC)cc1N1CCN(C)CC1 | – |
| 250 nM | 12 nM | C=CC(=O)Nc1cc(Nc2ncc(Cl)c(Nc3ccccc3C(=O)NC)n2)c(OC)cc1N1CCN(C(C)=O)CC1 | – |
| 27 nM | – | C=CC(=O)Nc1cc(Nc2ncc(C)c(Nc3ccccc3S(=O)(=O)C(C)C)n2)c(OC)cc1N1CCC(N2CCN(C)CC2)CC1 | – |
| 440 nM | 110 nM | C=CC(=O)Nc1cc(Nc2ncc(Cl)c(Nc3ccccc3C#N)n2)c(OC)cc1N1CCN(CC)CC1 | – |
| > 10000 nM | 3200 nM | C=CC(=O)Nc1cc(Nc2ncc(Cl)c(NC3CC3)n2)c(OC)cc1N1CCN(C)CC1 | – |
| 41 nM | 78 nM | C=CC(=O)Nc1cc(Nc2ncc(Cl)c(Nc3ccccc3P(C)(C)=O)n2)c(OC)cc1N1CCC(N2CCCCC2)CC1 | – |
| – | – | COc1cc(N2CCC(N3CCN(C)CC3)CC2)ccc1Nc1ncc(Cl)c(Nc2ccccc2S(=O)(=O)C(C)C)n1 | GI50 [3]: 420 nM; GI50 [4]: 560 nM |
| – | – | CCC(=O)Nc1cc(Nc2ncc(Cl)c(Nc3ccccc3S(=O)(=O)C(C)C)n2)c(OC)cc1N1CCCN(C)CC1 | GI50 (NCI-H1975 [5]): 700 nM; GI50 at 72 h [6]: 3.6 µM; GI50 [3]: 800 nM; GI50 [4]: 1500 nM; GI50 (NCI-H1355): 2.2 µM; GI50 at 72 h [7]: 7.1 µM; GI50 at 72 h [8]: 1300 nM; GI50 (NCI-H2228): 100 nM; GI50 (NCI-H3255): 830 nM; GI50 (HCC827): 2600 nM; GI50 [9]: 360 nM; GI50 (NCI-H3122 [10]): < 0.3 nM; GI50 [11]: 1700 nM; GI50 (A549): 1200 nM; GI50 (NCI-H2122): 3.3 µM; GI50 [12]: 270 nM; GI50 (PC-9): 340 nM; GI50 [13]: 370 nM; GI50 [14]: 290 nM |
| 41 nM | – | C=CC(=O)Nc1cc(Nc2ncc(Cl)c(Nc3ccccc3S(=O)(=O)C(C)C)n2)c(OC)cc1N1CCN(CCOC)CC1 | – |
| 50 nM | 3.5 nM | C=CC(=O)Nc1cc(Nc2ncc(Cl)c(Nc3ccccc3C(=O)NC)n2)c(OC)cc1N1CCN(C)CC1 | – |
| 890 nM | 800 nM | C=CC(=O)Nc1cc(Nc2ncc(Cl)c(Nc3ccccc3P(C)(C)=O)n2)c(OC)cc1N1CCN(S(C)(=O)=O)CC1 | – |
| 430 nM | 110 nM | C=CC(=O)Nc1cc(Nc2ncc(Cl)c(Nc3ccccc3C#N)n2)c(OC)cc1N1CCN(C(C)C)CC1 | – |
| 31 nM | 11 nM | C=CC(=O)Nc1cc(Nc2ncc(Cl)c(Nc3ccccc3S(=O)(=O)N(C)C)n2)c(OC)cc1N1CCN(C)CC1 | – |
| 260 nM | 770 nM | C=CC(=O)Nc1cc(Nc2ncc(Cl)c(Nc3cccc(C(F)(F)F)c3)n2)c(OC)cc1N1CCN(C)CC1 | – |
| 1800 nM | 3600 nM | C=CC(=O)Nc1cc(Nc2ncc(Cl)c(N(C)c3cccc(C(F)(F)F)c3)n2)c(OC)cc1N1CCN(C)CC1 | – |
| 79 nM | 4.5 nM | C=CC(=O)Nc1cc(Nc2ncc(Cl)c(Nc3ccccc3C(=O)NC)n2)c(OC)cc1N1CCN(C(C)C)CC1 | – |
| 1200 nM | < 0.3 nM | C=CC(=O)Nc1cc(Nc2ncc(Cl)c(Nc3ccccc3S(=O)(=O)C(C)C)n2)c(OC)cc1N1CCOCC1 | – |
| 950 nM | 6500 nM | C=CC(=O)Nc1cc(Nc2ncc(Cl)c(Nc3ccccc3NC(=O)C(C)(C)C)n2)c(OC)cc1N1CCN(C)CC1 | – |

| GI50 (NCI-H1975 [1]) | GI50 (NCI-H3122 [2]) | Compound | further results |
| --- | --- | --- | --- |
| 7100 nM | 4900 nM | C=CC(=O)Nc1cc(Nc2ncc(Cl)c(Nc3ccccc3S(=O)(=O)C(C)C)n2)ccc1N1CCC(N2CCN(C)CC2)CC1 | – |
| 300 nM | < 0.3 nM | C=CC(=O)Nc1cc(Nc2ncc(Cl)c(Nc3ccccc3S(=O)(=O)C(C)C)n2)c(OC(C)C)cc1N1CCN(CC)CC1 | – |
| 220 nM | 140 nM | C=CC(=O)Nc1cc(Nc2ncc(Cl)c(Nc3ccccc3P(C)(C)=O)n2)c(OC)cc1N1CCC(N(C)C)CC1 | – |
| 23 nM | – | C=CC(=O)Nc1cc(Nc2ncc(Cl)c(Nc3ccccc3S(=O)(=O)C(C)C)n2)c(OC)cc1N1CCC(N2CCN(C)CC2)CC1 | – |
| 780 nM | 360 nM | C=CC(=O)Nc1cc(Nc2ncc(Cl)c(Nc3ccccc3P(C)(C)=O)n2)c(OC)cc1N1CCOCC1 | – |
| 43 nM | 2 nM | C=CC(=O)Nc1cc(Nc2ncc(C)c(Nc3ccccc3S(=O)(=O)C(C)C)n2)c(OC)cc1N1CCN(CC)CC1 | – |
| – | – | C[C@@H](Oc1cc(-c2cnn(C3CCNCC3)c2)cnc1N)c1c(Cl)ccc(F)c1Cl [CRIZOTINIB] | GI50 at 72 h [6]: 3.2 µM; GI50 at 72 h [7]: 1.1 µM; GI50 at 72 h [8]: 450 nM; GI50 (NCI-H3122 [10]): 37 nM |
| 220 nM | 270 nM | C=CC(=O)Nc1cc(Nc2ncc(Cl)c(NCc3cccs3)n2)c(OC)cc1N1CCN(C)CC1 | – |
| 77 nM | – | C=CC(=O)Nc1cc(Nc2ncc(Cl)c(Nc3ccccc3S(=O)(=O)C(C)C)n2)c(OC)cc1N1CCN(C2CCCCC2)CC1 | – |
| 130 nM | 2900 nM | C=CC(=O)Nc1cc(Nc2ncc(Cl)c(Nc3c(F)cccc3F)n2)c(OC)cc1N1CCN(C)CC1 | – |
| 200 nM | 98 nM | C=CC(=O)Nc1cc(Nc2ncc(Cl)c(Nc3ccccc3C#N)n2)c(OC)cc1N1CCC(N2CCN(C)CC2)CC1 | – |
| 190 nM | 41 nM | C=CC(=O)Nc1cc(Nc2nccc(Nc3ccccc3S(=O)(=O)C(C)C)n2)c(OC)cc1N1CCN(CC)CC1 | – |
| 100 nM | 300 nM | C=CC(=O)Nc1cc(Nc2ncc(Cl)c(Nc3ccc(F)c(Cl)c3)n2)c(OC)cc1N1CCN(C)CC1 | – |
| 40 nM | – | C=CC(=O)Nc1cc(Nc2ncc(Cl)c(Nc3ccccc3S(=O)(=O)C(C)C)n2)c(OC)cc1N1CCN(S(C)(=O)=O)CC1 | – |
| 120 nM | 18 nM | C=CC(=O)Nc1cc(Nc2ncc(Cl)c(Nc3ccccc3C(=O)NC)n2)c(OC)cc1N1CCN(C2CCN(C)CC2)CC1 | – |
| 1200 nM | 370 nM | C=CC(=O)Nc1cc(Nc2ncc(Cl)c(Nc3ccccc3C#N)n2)c(OC)cc1N1CCOCC1 | – |
| – | – | C=CC(=O)Nc1cccc(Oc2nc(Nc3ccc(N4CCN(C)CC4)cc3OC)ncc2Cl)c1 | GI50 (NCI-H1975 [5]): 56 nM; GI50 at 72 h [6]: 3.9 µM; GI50 [3]: 2.1 nM; GI50 (NCI-H1355): 5.3 µM; GI50 at 72 h [8]: 4400 nM; GI50 (NCI-H3255): 390 nM; GI50 (HCC827): 7.4 nM; GI50 [9]: 890 nM; GI50 (A549): > 10000 nM; GI50 (NCI-H2122): 5.7 µM; GI50 (PC-9): 27 nM |
| 240 nM | 29 nM | C=CC(=O)Nc1cc(Nc2ncc(Cl)c(Nc3ccccc3S(=O)(=O)C(C)C)n2)c(OC)cc1N1CCCCC1 | – |
| 26 nM | 37 nM | C=CC(=O)Nc1cc(Nc2ncc(Cl)c(Nc3ccccc3P(C)(C)=O)n2)c(OC)cc1N1CCN(CC)CC1 | – |

— ChEMBL document CHEMBL4145441, “Discovery of N-(5-((5-chloro-4-((2-(isopropylsulfonyl)phenyl)amino)pyrimidin-2-yl)amino)-4-methoxy-2-(4-methyl-1,4-diazepan-1-yl)phenyl)acrylamide (CHMFL-ALK/EGFR-050) as a potent ALK/EGFR dual kinase inhibitor capable of overcoming a variety of ALK/EGFR associated drug resistant mutants in NSCLC” (Eur J Med Chem, 2017)
